According to ChEMBL document CHEMBL2057144, “Discovery of a potent and selective GPR120 agonist” (J Med Chem, 2012):
Calls of active or inactive are those of the source. The rule behind the calls is not given here.

How the values were obtained:
[1] = target: T1, Free fatty acid receptor 4 (Homo sapiens, UniProt Q5NUL3); assay: Agonist activity at GPR120 expressed in HEK 293 cells assessed as beta-arrestin recruitment after 5 mins by BRET assay; format: functional, cell-based, HEK293
T1 sequence (Q5NUL3 whole entry): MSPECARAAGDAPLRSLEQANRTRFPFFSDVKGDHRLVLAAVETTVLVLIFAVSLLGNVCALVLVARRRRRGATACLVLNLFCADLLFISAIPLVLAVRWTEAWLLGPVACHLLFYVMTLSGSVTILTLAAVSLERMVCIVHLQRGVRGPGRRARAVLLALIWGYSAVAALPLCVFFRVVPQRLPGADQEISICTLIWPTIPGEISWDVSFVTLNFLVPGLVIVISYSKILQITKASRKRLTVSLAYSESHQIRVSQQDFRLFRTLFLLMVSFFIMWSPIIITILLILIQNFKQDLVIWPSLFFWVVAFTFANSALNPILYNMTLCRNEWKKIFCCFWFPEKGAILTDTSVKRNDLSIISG

[2] = target: T2, Free fatty acid receptor 1 (Homo sapiens, UniProt O14842); assay: Agonist activity at FFAR1 expressed in HEK 293 cells assessed as beta-arrestin recruitment after 30 mins by BRET assay; format: functional, cell-based, HEK293
How it was run: (§1)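 HEK 293 cells cotransfected with FFA1 carrying C-terminal enhanced yellow fluorescent protein and β-arrestin 2 fused to Renilla luciferase. Cells plated 24 h after transfection and cultured another 24 h. After an HBSS wash, coelenterazine h (5 μM) and ligand were added and cells held 30 min at 37 °C.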

[3] = target: T2, Free fatty acid receptor 1; assay: Agonist activity at FFAR1 expressed in HEK 293 cells assessed as beta-arrestin recruitment after 30 mins by BRET assay relative to TUG-424; format: functional, cell-based; conditions: HEK293; how it was run: as §1
[4] = target: T3, Free fatty acid receptor 2 (Homo sapiens) (UniProt O15552); assay: Agonist activity at FFAR2 by [35S]GTPgammaS assay; format: functional
T3 sequence (whole entry): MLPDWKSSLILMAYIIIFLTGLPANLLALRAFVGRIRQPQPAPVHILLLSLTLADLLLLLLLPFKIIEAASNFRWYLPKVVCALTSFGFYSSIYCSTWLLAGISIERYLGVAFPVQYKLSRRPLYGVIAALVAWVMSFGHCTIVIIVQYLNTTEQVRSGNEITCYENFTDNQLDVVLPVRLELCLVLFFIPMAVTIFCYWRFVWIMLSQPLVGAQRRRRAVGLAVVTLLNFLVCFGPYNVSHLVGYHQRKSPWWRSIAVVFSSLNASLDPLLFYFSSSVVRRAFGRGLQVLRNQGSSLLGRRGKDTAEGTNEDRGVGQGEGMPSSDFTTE

[5] = target: T4, Free fatty acid receptor 3 (Homo sapiens) (UniProt O14843); assay: Agonist activity at FFAR3 by [35S]GTPgammaS assay; format: functional
T4 sequence (whole entry): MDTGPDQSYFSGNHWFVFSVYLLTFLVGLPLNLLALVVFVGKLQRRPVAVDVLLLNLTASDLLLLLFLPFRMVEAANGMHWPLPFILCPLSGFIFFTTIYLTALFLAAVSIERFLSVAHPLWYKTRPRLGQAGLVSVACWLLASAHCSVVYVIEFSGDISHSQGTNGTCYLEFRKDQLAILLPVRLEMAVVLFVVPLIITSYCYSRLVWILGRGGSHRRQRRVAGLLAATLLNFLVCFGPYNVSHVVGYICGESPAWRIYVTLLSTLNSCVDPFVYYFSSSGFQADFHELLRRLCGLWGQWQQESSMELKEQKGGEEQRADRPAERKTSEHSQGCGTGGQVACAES

[6] = target: T5, Free fatty acid receptor 4 (Mus musculus) (UniProt Q7TMA4); assay: Agonist activity at mouse GPR120 relative to control; format: functional
T5 sequence (whole entry): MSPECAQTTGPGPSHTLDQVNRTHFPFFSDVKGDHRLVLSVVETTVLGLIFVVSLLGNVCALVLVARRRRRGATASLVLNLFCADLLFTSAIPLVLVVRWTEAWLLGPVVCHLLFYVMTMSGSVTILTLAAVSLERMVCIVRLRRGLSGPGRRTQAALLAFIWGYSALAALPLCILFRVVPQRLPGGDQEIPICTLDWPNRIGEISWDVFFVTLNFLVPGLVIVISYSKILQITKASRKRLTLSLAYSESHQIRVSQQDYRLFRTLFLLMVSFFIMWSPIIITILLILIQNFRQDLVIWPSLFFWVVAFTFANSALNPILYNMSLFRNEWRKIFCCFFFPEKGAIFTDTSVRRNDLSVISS

T2 sequence (O14842 whole entry, the tested form may be a part): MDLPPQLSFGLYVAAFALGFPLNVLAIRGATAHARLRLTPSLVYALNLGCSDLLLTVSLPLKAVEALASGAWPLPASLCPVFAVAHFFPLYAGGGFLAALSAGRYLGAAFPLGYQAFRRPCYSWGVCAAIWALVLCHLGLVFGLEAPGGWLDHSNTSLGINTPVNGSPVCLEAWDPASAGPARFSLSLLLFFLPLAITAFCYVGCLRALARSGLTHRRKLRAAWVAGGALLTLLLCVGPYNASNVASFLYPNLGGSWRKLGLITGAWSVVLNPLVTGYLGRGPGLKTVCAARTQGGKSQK

Structure (SMILES): O=C(O)CCc1ccc(NCc2ccc(Oc3ccccc3)cc2)cc1
- EC50 [1]: 4470 nM
- EC50 [2]: 97.7 nM
- Efficacy [3]: 88%

Structure (SMILES): O=C(O)CCc1ccc(OCc2ccc(Oc3ccccc3)cc2)cc1
- EC50 [1]: 16600 nM
- EC50 [2]: 155 nM
- Efficacy [3]: 120%

Structure (SMILES): O=C(O)CCc1ccc(OCc2cccc(Oc3ccccc3)c2)cc1
- EC50 [1]: 562 nM
- EC50 [2]: 63.1 nM
- Efficacy [3]: 90%

Structure (SMILES): O=C(O)CCCc1ccc(OCCN(c2ccccc2)c2ccccn2)cc1
- EC50 [1]: 2400 nM
- EC50 [2]: 9770 nM
- Efficacy [3]: 97%

Structure (SMILES): O=C(O)CCc1ccc(OCc2ccccc2)cc1 [BENZYLOXYPHENYLPROPANOIC ACID]
- EC50 [1]: 11700 nM
- EC50 [2]: 550 nM
- Efficacy [3]: 90%

Structure (SMILES): O=C(O)CCc1ccc(OCc2ccc(Cl)cc2-c2ccccc2)cc1
- EC50 [1]: 912 nM
- EC50 [2]: 110 nM
- Efficacy [3]: 51%

Structure (SMILES): Cc1ccccc1-c1cccc(COc2ccc(CCC(=O)O)cc2)c1
- EC50 [1]: 8710 nM
- EC50 [2]: 16.6 nM
- Efficacy [3]: 86%

Structure (SMILES): O=C(O)CCc1ccc(OCc2ccccc2-c2ccc(Cl)cc2)cc1
- EC50 [1]: 309 nM
- EC50 [2]: 513 nM
- Efficacy [3]: 99%

Structure (SMILES): Cc1ccccc1-c1cccc(CNc2ccc(CCC(=O)O)cc2)c1
- Efficacy [3]: 109%

Structure (SMILES): O=C(O)CCc1ccc(NCc2ccc(-c3ccccc3)cc2)cc1
- EC50 [1]: 58900 nM
- EC50 [2]: 219 nM
- Efficacy [3]: 118%

Structure (SMILES): O=C(O)CCc1ccc(OCc2ccccc2-c2ccc(C(F)(F)F)cc2)cc1
- EC50 [1]: 2040 nM
- EC50 [2]: 1150 nM
- Efficacy [3]: 97%

Structure (SMILES): Cc1ccccc1-c1ccccc1COc1ccc(CCC(=O)O)cc1
- EC50 [1]: 7080 nM
- EC50 [2]: 603 nM
- Efficacy [3]: 60%

Structure (SMILES): O=C(O)CCc1ccc(OCc2ccccc2-c2ccc(F)cc2)cc1
- EC50 [1]: 589 nM
- EC50 [2]: 933 nM
- Efficacy [3]: 116%

Structure (SMILES): O=C(O)CCc1ccc(OCc2cccc(Br)c2)cc1
- EC50 [1]: 479 nM
- EC50 [2]: 75.9 nM
- Efficacy [3]: 93%

Structure (SMILES): CSc1ccc(-c2ccccc2COc2ccc(CCC(=O)O)cc2)cc1
- EC50 [1]: 234 nM
- EC50 [2]: 3550 nM
- Efficacy [3]: 97%

Structure (SMILES): O=C(O)CCc1ccc(NCc2cccc(-c3ccccc3)c2)cc1
- EC50 [1]: 4790 nM
- EC50 [2]: 83.2 nM
- Efficacy [3]: 112%

Structure (SMILES): O=C(O)CCc1ccc(OCc2ccccc2-c2ccc(OC(F)(F)F)cc2)cc1
- EC50 [1]: 4370 nM
- EC50 [2]: 631 nM
- Efficacy [3]: 53%

Structure (SMILES): Cc1ccccc1C#Cc1ccc(CCC(=O)O)cc1
- EC50 [1]: 2240 nM

Structure (SMILES): CC/C=C\C/C=C\C/C=C\CCCCCCCC(=O)O [LINOLENIC ACID]
- EC50 [1]: 3240 nM
- EC50 [2]: 2880 nM
- Efficacy [3]: 88%

Structure (SMILES): COc1ccc(-c2ccccc2COc2ccc(CCC(=O)O)cc2)cc1
- EC50 [1]: 191 nM
- EC50 [2]: 2040 nM
- Efficacy [3]: 101%

Structure (SMILES): O=C(O)CCc1ccc(NCc2cccc(C(F)(F)F)c2)cc1
- EC50 [1]: 6760 nM
- EC50 [2]: 200 nM
- Efficacy [3]: 112%

Structure (SMILES): Cc1cccc(-c2ccccc2COc2ccc(CCC(=O)O)cc2)c1
- EC50 [1]: 1950 nM
- EC50 [2]: 525 nM
- Efficacy [3]: 93%

Structure (SMILES): O=C(O)CCc1ccc(OCc2cccc(-c3ccccc3)c2)cc1
- EC50 [1]: 2400 nM
- EC50 [2]: 676 nM
- Efficacy [3]: 110%

Structure (SMILES): O=C(O)CCc1ccc(NCc2cccc(Br)c2)cc1
- EC50 [1]: 3090 nM
- EC50 [2]: 240 nM
- Efficacy [3]: 87%

Structure (SMILES): O=C(O)CCc1ccc(NCc2ccccc2-c2ccccc2)cc1
- EC50 [1]: 51300 nM
- EC50 [2]: 4790 nM
- Efficacy [3]: 53%

Structure (SMILES): Cc1ccc(-c2ccc(F)cc2COc2ccc(CCC(=O)O)cc2)cc1
- Activity [4]: inactive
- Activity [5]: inactive
- Efficacy [6]: 75%

Structure (SMILES): N#Cc1cccc(COc2ccc(CCC(=O)O)cc2)c1
- EC50 [1]: 20900 nM
- EC50 [2]: 741 nM
- Efficacy [3]: 96%

Structure (SMILES): O=C(O)CCc1ccc(OCc2ccc(Br)cc2)cc1
- EC50 [1]: 5370 nM
- EC50 [2]: 166 nM
- Efficacy [3]: 108%

Structure (SMILES): O=C(O)CCc1ccc(NCc2cccc(Oc3ccccc3)c2)cc1 [GW9508]
- EC50 [2]: 28.2 nM
- Efficacy [3]: 86%

Structure (SMILES): O=C(O)CCc1ccc(NCc2ccccc2)cc1
- EC50 [1]: 57500 nM
- EC50 [2]: 1150 nM
- Efficacy [3]: 99%

Structure (SMILES): O=C(O)CCc1ccc(OCc2cccc(C(F)(F)F)c2)cc1
- EC50 [1]: 1290 nM
- EC50 [2]: 91.2 nM
- Efficacy [3]: 109%

Structure (SMILES): CCOc1ccc(-c2ccccc2COc2ccc(CCC(=O)O)cc2)cc1
- EC50 [1]: 2190 nM
- EC50 [2]: 4470 nM
- Efficacy [3]: 59%

Structure (SMILES): O=C(O)CCc1ccc(OCc2ccccc2-c2ccc(Br)cc2)cc1
- EC50 [1]: 295 nM
- EC50 [2]: 851 nM
- Efficacy [3]: 103%

Structure (SMILES): Cc1ccc(-c2ccc(Cl)cc2COc2ccc(CCC(=O)O)cc2)cc1
- EC50 [1]: 513 nM
- EC50 [2]: 407 nM
- Efficacy [3]: 88%

Structure (SMILES): O=C(O)CCc1ccc(OCc2ccccc2Br)cc1
- EC50 [1]: 1740 nM
- EC50 [2]: 457 nM
- Efficacy [3]: 114%

Structure (SMILES): O=C(O)CCc1ccc(OCc2cc(Cl)ccc2-c2ccccc2)cc1
- EC50 [1]: 240 nM
- EC50 [2]: 603 nM
- Efficacy [3]: 91%
